MrgX1 allo act: human MrgX1 positive allosteric modulation, primary screen | MrgX1-HEK293, Fluo-4 calcium flux, FDSS; hits give high values | 0.63% of 310,000 active | B-score at 10 µM | Q96LB2;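 active = plate-corrected calcium response at least 3 library SD above typical, normal starting fluorescence, not activating the receptor alone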;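 note: compound read alongside a low EC10 to EC30 dose of BAM8-22 agonist; peak minus trough fluorescence over baseline measured at the second addition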
Target sequence (Q96LB2 whole entry, looked up): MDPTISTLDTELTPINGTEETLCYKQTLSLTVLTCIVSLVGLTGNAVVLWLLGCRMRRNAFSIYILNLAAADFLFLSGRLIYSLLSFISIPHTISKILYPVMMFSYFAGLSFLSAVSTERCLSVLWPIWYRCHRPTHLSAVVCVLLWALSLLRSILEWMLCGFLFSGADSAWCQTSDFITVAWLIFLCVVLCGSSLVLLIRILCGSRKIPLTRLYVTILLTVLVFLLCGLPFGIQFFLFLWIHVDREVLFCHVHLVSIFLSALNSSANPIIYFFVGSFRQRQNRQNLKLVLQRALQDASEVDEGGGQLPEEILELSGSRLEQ
RGS4 act: potentiators or activators of RGS4; HEK293 M3R/inducible RGS4, carbachol calcium flux Fluo4; hits give low values; 0.92% of 310,000 active; B-score at 10 µM;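 active = B-score of the integrated calcium signal more than 4 SD below the library mean, with starting fluorescence not abnormally high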;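 note: negative B-score means reduced calcium response which marks RGS4 activation or potentiation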
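Material: Inducible-RGS4 HEK293 cells carrying M3 receptor; also added: carbachol at ECmax as muscarinic agonist stimulus; incubation: compound preincubation 20 min at room temperature before agonist; signal: Fluo4-AM (2 µM) calcium-flux fluorescence, kinetic read; measure: integrated calcium ratio converted to B score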
RGS4 block: inhibitors of human RGS4; HEK293 M3R/RGS4 inducible, Fluo-4 calcium flux; hits give high values; triggered by carbachol at its EC20; B-score at 10 µM; 0.45% of 310,000 active;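 active = B-score, a plate-corrected calcium signal, over three deviations above library mean, with baseline fluorescence within five deviations of library mean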;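 note: RGS4 expression induced by doxycycline in cells with stable M3 receptor; B-score is computed from the integrated fluorescence ratio over baseline after carbachol; higher B-score means a larger calcium signal and so more RGS4 inhibition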
Target sequence (P49798 whole entry, looked up): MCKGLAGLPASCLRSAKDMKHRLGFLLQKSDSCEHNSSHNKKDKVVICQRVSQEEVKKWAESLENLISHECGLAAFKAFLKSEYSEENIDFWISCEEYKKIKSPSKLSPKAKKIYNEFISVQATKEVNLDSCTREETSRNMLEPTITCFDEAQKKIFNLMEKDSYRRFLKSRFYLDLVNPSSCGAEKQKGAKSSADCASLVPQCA
MrgX1 antag: antagonists of human MrgX1 receptor. Q96LB2. MRGX1-HEK293 calcium flux, Fluo-4, BAM8-22 antagonism; hits give low values. B-score at 10 µM. 1.3% of 310,000 active. AID 588676;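 active = calcium-response B-score plate-corrected more than 3 library SD below zero, starting fluorescence within 5 deviations, no agonist response on first addition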;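 note: peak minus trough fluorescence over baseline after final BAM8-22 challenge near maximal dose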
MrgX1 agonist: human MrgX1 receptor agonism, primary screen; B-score at 10 µM; Q96LB2; 0.44% of 310,000 active; MrgX1-HEK293 cells, Fluo-4 calcium fluorescence, agonist mode; hits give high values;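 active = calcium response B-score plate-corrected fluorescence ratio at least 3 library SD, with starting fluorescence B-score inside 5 SD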
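Material: MrgX1-expressing HEK293 cells; input: 15,000 cells per well; doses: test compound given as first of three sequential additions; schedule: overnight plating before 1 h dye loading; technique: Fluo-4 NW calcium-flux fluorescence, kinetic read; evaluation: baseline-normalised fluorescence change ratio, B-scored; control set: plate-wise positive and negative controls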
MrgX1 ant reconf: reconfirmed antagonist of human MrgX1 receptor signaling; 19% of 2,300 active; remaining BAM8-22 calcium response % of control (hits give low values), % at 10 µM; shares compounds with MrgX1 antag; MrgX1-HEK293, BAM8-22 calcium flux, Fluo-4; hits give low values; AID 602420;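 active = remaining agonist calcium response no higher than 100% minus 3 SD of agonist-only control wells, with starting fluorescence near control levels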;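 note: agonist BAM8-22 given at a near maximal EC90 to ECmax level; peak minus minimum fluorescence divided by baseline after agonist addition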
HEK293 Ca flux: counter-screen for MrgX1 antagonists: effect in parental HEK293 cells; Fluo-4 calcium fluorescence, FDSS; fluorescence ratio F(max-min)/F0 at 10 µM; 2% of 4,000 active; shares compounds with MrgX1 antag; AID 624111;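 active = duplicate-averaged calcium fluorescence ratio at least three times the standard deviation of buffer wells, a nonspecific response in parental cells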
HEK293 Ca counter: MrgX1 allosteric activator counter-screen hit in parental HEK293 cells; shares compounds with MrgX1 antag; parental HEK293 calcium flux, Fluo-4 fluorescence ratio; hits give high values; fluorescence ratio F(max-min)/F0 at 10 µM; 0.4% of 4,000 active; AID 624114;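 active = calcium fluorescence ratio, averaged over duplicates, at least 3 SD of the buffer-well ratio, meaning a nonspecific response in receptor-free cells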;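 note: untransfected parental HEK293 lacking MrgX1 used as counterscreen for MrgX1 allosteric activators; fluorescence change taken during the second addition on a kinetic imager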
HEK293 Ca cntr2: counter-screen for MrgX1 activators: effect in parental HEK293 cells; 8.7% of 4,000 active; shares compounds with MrgX1 antag; fluorescence ratio F(max-min)/F0 at 10 µM; AID 624115; Fluo-4 calcium fluorescence (FDSS); hits give high values;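 active = calcium fluorescence ratio at least three times the spread of buffer wells, meaning a non-specific response in parental cells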
An asterisk follows results filed as active; i = inactive; . = no result given. An excerpt weighted towards active compounds, which were near 3.5% of everything screened.

SMILES | MrgX1 allo act | RGS4 act | RGS4 block | MrgX1 antag | MrgX1 agonist | MrgX1 ant reconf | HEK293 Ca flux | HEK293 Ca counter | HEK293 Ca cntr2
CCCN1C2CCCC1CC(NC(=O)Nc1cccc(C(C)=O)c1)C2 (centres undefined) | i | i | i | i | i | . | . | . | .
Cc1cc(NCCCN2CCOCC2)n2c(nc3ccccc32)c1C#N | i | i | i | -6* | i | 78%* | i | i | i
Nc1ccc2c3c(cccc13)CC2 | i | i | i | -7.5* | i | 85%* | i | i | i
CSc1nc(N2CCN(c3ccccc3)CC2)cc(N2CCN(c3ccccc3)CC2)n1 | i | i | i | -5.5* | i | i | i | i | i
COc1ccc(C2CC(C(F)(F)F)n3nc(C(=O)O)c(Cl)c3N2)cc1OC (centres undefined) | i | i | i | -4.5* | i | i | i | i | i
O=C1CC(c2cccc(Oc3ccccc3)c2)NC(=O)N1 (centres undefined) | i | i | i | -8.2* | i | i | i | i | i
Cc1cc(=O)oc2c3c(cc(OCC(=O)NCc4ccncc4)c12)OC(C)(C)CC3 | i | i | i | -4.9* | i | 76%* | i | i | i
CCOc1cc2c(cc1OCC)C(c1ccccc1)N(c1ccc(C(=O)O)cc1)C(=O)C2 (centres undefined) | i | i | i | i | i | . | . | . | .
NS(=O)(=O)c1ccc(-n2nncc2C23CC4CC(CC(C4)C2)C3)cc1 | i | i | i | -7.3* | i | i | i | i | i
Cc1onc(-c2ccccc2)c1C(=O)N1CCN(c2ncccc2C(F)(F)F)CC1 | i | i | i | i | i | . | . | . | .
O=C(CN1CCN(c2ccccn2)CC1)N1c2ccccc2Sc2ccc(C(F)(F)F)cc21 | i | i | i | i | i | . | . | . | .
Cn1c(=O)oc2cc(S(=O)(=O)NCCC(=O)N3CCc4ccccc43)ccc21 | i | i | i | -5.1* | i | i | i | i | i
Cc1nc(S/C(=C/c2ccc(-c3ccc(C(=O)O)cc3)o2)C(=O)O)n[nH]1 | i | i | i | i | i | . | . | . | .
Cc1sc(NC(=O)c2cc(-c3ccc(Cl)cc3)nc3ccccc23)c(C(N)=O)c1C | i | i | i | i | i | . | . | . | .
Cc1ccc(CS(=O)Cc2ccc(C(=O)NC3CCC(C)CC3)o2)cc1 (centres undefined) | i | i | i | i | i | . | . | . | .
COc1cc(O)c2c(c1)OC(C)(C)CC2=O | i | i | i | -10* | i | i | i | i | i
COc1ccccc1C(=O)N1CCN(CCc2ccccc2)CC1 | i | i | i | -5.4* | i | i | i | i | i
CC(=O)Nc1cc2c(cc1NC(=O)Cn1nnc(-c3ccc(C)o3)n1)OCCO2 | i | i | i | i | i | . | . | . | .
O=C(O)C1CCN(c2nc(-c3ccccc3)nc3c2oc2ccccc23)CC1 | i | i | i | i | i | . | . | . | .
CCC(=O)Nc1nc(N)n(-c2ccccc2)n1 | i | i | i | -6.9* | i | i | i | i | i
CC1CN(c2ccccc2)c2nc3c(c(=O)[nH]c(=O)n3C)n2C1 (centres undefined) | i | i | i | -6.7* | i | i | i | i | i
COc1ccc(NC(=O)C(=O)NCC(=O)Nc2cc(OC)ccc2OC)cc1 | i | i | i | i | i | . | . | . | .
COc1cc(/C=N/NC(=O)c2ccccn2)ccc1OC(=O)c1ccc(Br)cc1 | i | i | i | i | i | . | . | . | .

Screening results deposited in PubChem by Johns Hopkins Ion Channel Center.
